Assay outcomes deposited in PubChem by Sanford-Burnham Center for Chemical Genomics.
SUMO1-SIM PPI = modulators of SUMO1 protein-protein interactions, primary screen, biochemical, uHTS; Small ubiquitin-related modifier 1 (Homo sapiens), P63165; SUMO1 binding to a labelled peptide, TR-FRET, 1 h; inhibition, % at 20 µM; hit rate 0.33% among 360,000; in the data active = inhibition above about 37%
Target sequence (P63165 whole entry, looked up): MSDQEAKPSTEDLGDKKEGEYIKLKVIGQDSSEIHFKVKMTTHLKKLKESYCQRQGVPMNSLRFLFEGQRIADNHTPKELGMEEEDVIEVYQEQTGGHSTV
LMPTP block = LMPTP phosphatase inhibitors, primary screen, biochemical, fluorescence intensity, uHTS. Low molecular weight phosphotyrosine protein phosphatase (Homo sapiens), P24666. recombinant LMPTP-A, OMFP fluorogenic substrate. inhibition, % at 20 µM. hit rate 0.22% among 360,000;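 active = compounds that cut the enzyme signal by at least half of the control window in the single-dose screen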;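 also: plate controls were DMSO wells with enzyme plus substrate for no effect and substrate without enzyme for full effect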
Target sequence (P24666 whole entry, looked up): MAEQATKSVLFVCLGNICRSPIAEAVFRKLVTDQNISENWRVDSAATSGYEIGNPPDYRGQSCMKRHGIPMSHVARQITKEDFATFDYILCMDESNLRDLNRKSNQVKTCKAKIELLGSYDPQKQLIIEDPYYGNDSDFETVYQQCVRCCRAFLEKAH
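material = LMPTP-A | quantity = 0.625 nM enzyme | reagent = OMFP substrate, 400 µM final | buffer or medium = Bis-Tris pH 6.0, DTT, detergent | detection = endpoint fluorescence intensity from OMFP dephosphorylation | dosing = single 20 µM dose | read-out basis = % inhibition relative to no-enzyme and uninhibited control wells | control set = no-enzyme and uninhibited controls | timing = 50 min at room temperature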
STEP block = STEP phosphatase inhibitors, primary screen, biochemical, fluorescence intensity, uHTS. hit rate 0.25% among 360,000. Tyrosine-protein phosphatase non-receptor type 5 (Homo sapiens), P54829. inhibition, % at 20 µM. recombinant STEP, OMFP fluorogenic substrate;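 active = inhibition at 20 µM, scaled per plate between control wells, above about 37%, limit read from the data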;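 also: 0% = DMSO with enzyme and substrate and 100% = substrate only without enzyme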
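Material: STEP (striatal-enriched tyrosine phosphatase) enzyme, cell-free; Compound dosing: 20 µM single dose in 1% DMSO; Technique: fluorescence read at 480 nm ex / 540 nm em; Times: reaction 20 min, ambient temperature; Medium: 50 mM Bis-Tris pH 6.0 with 2.5 mM DTT and 0.005% Tween 20; Also added: OMFP at 25 µM.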
Scp-1 inhibitor = Scp-1 phosphatase inhibitors, primary screen, biochemical, colorimetric, uHTS; Carboxy-terminal domain RNA polymerase II polypeptide A small phosphatase 1 (Homo …; Recombinant Scp1, phosphopeptide, malachite green phosphate absorbance; inhibition, % at 20 µM; hit rate 0.88% among 340,000;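 active = inhibition above about 50% at 20 µM, limit read from the data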;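 also: plate controls were DMSO wells with enzyme for no effect and wells lacking enzyme for full effect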
Target sequence (Q9GZU7 76-261 limits assumed): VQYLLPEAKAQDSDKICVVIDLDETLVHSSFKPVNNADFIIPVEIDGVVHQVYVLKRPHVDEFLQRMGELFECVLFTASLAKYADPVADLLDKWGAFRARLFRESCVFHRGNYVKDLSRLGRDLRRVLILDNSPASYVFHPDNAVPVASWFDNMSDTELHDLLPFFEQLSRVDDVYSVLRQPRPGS
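Material: truncated SCP-1 phosphatase (76-261aa) / Buffer or medium: 50 mM Tris acetate pH 5.5, 0.005% Tween-20, 10 mM MgCl2 / Compound dosing: one concentration, 20 µM, with 1.0% DMSO / Incubation: 45 min room-temperature reaction, 5 min colour, 30 min stabiliser / Detection: colorimetric free-phosphate detection, absorbance 630 nm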
DNMT1 inh = human DNMT1 methyltransferase inhibitors, primary screen, biochemical, molecular beacon, fluorescence, HinP1I cleavage, uHTS; inhibition (reported as % activation of signal), % at 10 µM; DNA (cytosine-5)-methyltransferase 1 (Homo sapiens), P26358; hit rate 0.83% among 360,000; in the data active = inhibition above about 50%
* marks the source's active call; other numbers are inactive results; · = no result shown; + = active, no number. The list is not random: actives were taken first. Their share in the collection is about 1.7%.

SMILES | SUMO1-SIM PPI | LMPTP block | STEP block | Scp-1 inhibitor | DNMT1 inh
O=C(NC1CCCC1)c1sc(=S)n2c1[nH]c(=O)c1ccccc12 | 10 | 0 | 19 | 58* | -2
O=C(CN(C(=O)CCC(=O)Nc1nccs1)c1ccc(F)cc1)NCCc1ccccc1 | -1 | -1 | 1 | -5 | 0
Cc1ccc(CNC(=O)CC[C@H]2O[C@@H](n3cc(C)c(=O)[nH]c3=O)C[C@@H]2O)o1 | 5 | -2 | 4 | · | 5
c1ccc(CNc2c3ccccc3nc3ccccc23)cc1 | -22 | 61* | 2 | -11 | 67*
O=c1oc2cc(O)ccc2cc1-c1nc2c(s1)CCc1ccccc1-2 | -7 | 1 | -37 | -8 | +
CC(Cc1c[nH]c2ccccc12)C(=O)O (stereo unspecified) | -2 | 0 | 5 | 66* | 73*
O=c1oc2cc(O)ccc2c2oc3cc(O)ccc3c12 | 48* | 21 | 0 | 21 | -1
COc1ccc(NS(=O)(=O)c2cccc(C(=O)N/N=C/c3ccccc3OC)c2)cc1 | -5 | 3 | -1 | -8 | 0
Cn1nc(CC(=O)NCc2ccc(F)cc2)c2ccccc2c1=O | 46* | 0 | 0 | -13 | 4
O=C(Nc1ccccc1)c1oc2ccccc2c1NC(=O)C1CC1 | -5 | 2 | -3 | -12 | -5
O=c1cc2oc3cc(O)c(O)cc3c(-c3ccccc3O)c-2cc1O | 6 | 67* | 2 | 31 | 110*
Nc1ccc(Cn2ccc3c4c(N)nc(N)nc4ccc32)cc1 | 27 | 64* | 2 | 17 | -4
C/C=C/C=C\C(=O)Nc1cccc(C2=NOC3(C2)C[C@H](C(N)=O)N(C(=O)/C=C/C)C3)c1 (stereo partly specified) | 10 | 0 | 0 | 22 | -19
COc1cccc(CNS(=O)(=O)c2ccc3c(c2)N(C(C)=O)CCO3)c1 | 3 | 9 | 42* | 24 | 24
O=C(Nc1cccc(NC(=O)c2ccc(-c3ccc(Br)cc3)o2)c1)c1ccco1 | 44* | 5 | 1 | -9 | -14
O=C(NCc1cc(C(F)(F)F)ccc1Cl)c1cccc2c1C(=O)c1ccc(N3CCC(N4CCCCC4)CC3)cc1S2(=O)=O | 64* | 21 | 1 | · | 7
Cc1noc(C)c1CSCC(=O)N(C)CC(=O)Nc1ccc(Cl)c(C(F)(F)F)c1 | 3 | -1 | -2 | -8 | 4
CCn1c2ccccc2c2cc(NC(=O)c3ccc(=O)oc3)ccc21 | -4 | 5 | 8 | 0 | -2
O=C(NCc1cccnc1)c1cc(C2CCCCN2S(=O)(=O)c2cccs2)on1 (stereo unspecified) | -2 | -2 | -1 | · | 0
CC(=O)Nc1ccc(NC(=O)CCCc2c[nH]c3ccccc23)cc1 | 1 | 0 | 0 | -3 | -5
Cc1ccc(-n2ncc3c(=O)n(CC(=O)N4CCN(C(=O)c5ccco5)CC4)cnc32)cc1 | -2 | 0 | 2 | 3 | 6
C[C@H](CO)N1C[C@H](C)[C@@H](CN(C)C(=O)Nc2ccccc2)Oc2ccc(NC(=O)C3CC3)cc2C1=O | 6 | -1 | 6 | 0 | 9
COc1ccccc1CCC(=O)N(C)CC(=O)Nc1ccc(F)cc1 | -3 | -2 | 1 | 2 | 1
COc1ccc(CCNC(=O)c2cc(-c3ccc(C)c(C)c3O)n[nH]2)cc1OC | 37* | 3 | 0 | -3 | -7
Cc1ccc(C(=O)N/N=C\c2cccc(OC(=O)c3cccc(F)c3)c2)cn1 | -12 | 0 | 3 | -7 | -1
SMILES | SUMO1-SIM PPI | LMPTP block | STEP block | Scp-1 inhibitor | DNMT1 inh
C[C@H](CO)N1C[C@H](C)[C@H](CN(C)C(=O)Nc2ccc(F)cc2)OCc2cnnn2CCCC1=O | 5 | 1 | 0 | · | 1
O=C(Nc1cccnc1Cl)c1cc(-c2cccc(O)c2)on1 | 72* | 1 | -2 | -3 | -2
O=C(O)CCCCCN1C(=O)/C(=C\c2ccc(-c3ccc(Cl)cc3)o2)SC1=S | 70* | 79* | 7 | 89* | 14
O=c1ccc2cc3c([nH]c4ccc(Br)cc43)oc-2c1O | 22 | 52* | 1 | · | 7
O=C(NCCN1CCC(n2c(=O)[nH]c3ccccc32)CC1)c1ccc(Cl)c(Cl)c1 | -1 | 3 | · | · | ·
COC(=O)c1cc(C(=O)N2CCN(c3cccc(C)c3C)CC2)cc([N+](=O)[O-])c1 | 61* | 0 | 2 | 5 | -6
COc1ccc(N2C(=O)CSC2c2ccc([N+](=O)[O-])cc2)cc1 (stereo unspecified) | -26 | -1 | -1 | -10 | 1
CCOC(=O)C1=CNS(=O)(=O)NC1c1ccc2ccccc2c1 (stereo unspecified) | -2 | -2 | -1 | 4 | 1
O=C1CCCC(O)=C1N=Nc1cccc(C(=O)O)c1 | 1 | 5 | 5 | 61* | 43
N#C/C(=C\c1ccc(-c2ccc(C(=O)O)cc2)o1)C(=O)Nc1ccc(F)cc1 | 3 | 7 | 6 | 69* | 46
CCOC(=O)c1c(C)nc2sc3c(c2c1-c1ccc(OC)cc1)NC(c1ccccc1)NC3=O (stereo unspecified) | 47* | 1 | -1 | -3 | 0
CCCC1=NN2C(=N)/C(=C\c3cc(C)n(-c4cccc(C)c4)c3C)C(=O)N=C2S1 | -3 | -1 | -1 | -4 | 56*
Cc1cccc2cc(C#N)c(SCC(=O)NCC3CCCO3)nc12 (stereo unspecified) | -9 | -1 | 2 | 0 | 5
Cc1ccc(C)c(S(=O)(=O)NC(C)C(=O)NCc2ccccn2)c1 (stereo unspecified) | -1 | -1 | -2 | 1 | -1
O=C(c1ccco1)N(CCC(c1ccccc1)c1ccco1)Cc1ccco1 (stereo unspecified) | 14 | 3 | 9 | 74* | 100*
CCOC(=O)N1CCN(C(=O)C[C@@H]2C[C@@]3(C(=O)OC)CC(C)(C)CC=C3N(CCc3ccc(OC)c(OC)c3)C2=O)CC1 | 1 | 0 | · | · | ·
O=C(O)c1c2c(nc3ccc(S(=O)(=O)N4CCC(C(=O)NC5CCCCCC5)CC4)cc13)CCCC2 | 42* | 1 | 1 | 32 | 3
Cc1csc(NC(=O)c2ccc(Br)s2)n1 | 1 | 0 | -1 | 77* | -1
CNc1nc(-c2ccccc2)[n+](-c2ccc(C)cc2)s1 | 0 | -1 | -3 | 83* | 4
CCOC(=O)c1cnn(-c2ccc(C)cc2)c1N | 2 | 1 | -2 | -5 | 1
CNc1ccc(Br)cc(C(=O)/C=C/c2ccc(OC)cc2)c1=O | 31 | 20 | 8 | -9 | 17
